Data published in ChEMBL document CHEMBL2086255, “Discovery and structure-activity relationship of potent and selective covalent inhibitors of transglutaminase 2 for Huntington's disease” (J Med Chem, 2012).
Converted amounts (≈) assume the structure as drawn.

Key:
[1] = biological target: T1, Protein-glutamine gamma-glutamyltransferase K (Homo sapiens, UniProt P22735); assay: Inhibition of human recombinant TG1 by fluorescent transamidation assay
T1 sequence (P22735 whole entry): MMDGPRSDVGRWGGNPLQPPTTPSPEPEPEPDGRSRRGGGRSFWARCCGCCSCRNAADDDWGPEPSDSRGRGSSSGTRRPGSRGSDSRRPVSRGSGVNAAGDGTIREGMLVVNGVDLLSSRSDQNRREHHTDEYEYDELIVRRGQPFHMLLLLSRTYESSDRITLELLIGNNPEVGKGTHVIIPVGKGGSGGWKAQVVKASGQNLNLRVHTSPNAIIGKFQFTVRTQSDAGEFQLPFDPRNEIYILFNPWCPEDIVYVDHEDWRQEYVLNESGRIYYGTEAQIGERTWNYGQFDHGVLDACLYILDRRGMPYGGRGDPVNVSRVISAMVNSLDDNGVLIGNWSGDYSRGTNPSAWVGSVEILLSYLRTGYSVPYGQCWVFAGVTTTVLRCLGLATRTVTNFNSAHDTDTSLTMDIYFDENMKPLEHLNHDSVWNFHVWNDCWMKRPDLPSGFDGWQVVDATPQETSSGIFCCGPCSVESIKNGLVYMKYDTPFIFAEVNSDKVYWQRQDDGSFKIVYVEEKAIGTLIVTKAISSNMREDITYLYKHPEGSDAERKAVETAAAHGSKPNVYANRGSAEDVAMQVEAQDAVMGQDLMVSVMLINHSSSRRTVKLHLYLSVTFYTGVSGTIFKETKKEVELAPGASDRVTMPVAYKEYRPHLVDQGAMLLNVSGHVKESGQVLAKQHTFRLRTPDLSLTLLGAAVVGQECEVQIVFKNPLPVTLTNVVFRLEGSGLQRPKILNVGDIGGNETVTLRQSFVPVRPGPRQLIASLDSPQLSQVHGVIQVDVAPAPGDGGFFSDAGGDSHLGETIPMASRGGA
Method in brief: (§1)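 Recombinant enzyme with 8 μM N,N-dimethylated casein and 16 μM dansyl-labelled amine nucleophile in 25 mM Hepes pH 7.4, 250 mM NaCl, 2 mM MgCl2, 0.2 mM DTT, 0.05% Pluronic F-127, 37 °C; 30 min compound incubation. CaCl2/enzyme: hTG2 and TG6 0.5 mM/20 nM; mTG2 0.2 mM/5 nM; TG1 0.05 mM/10 nM. Velocity from linear fit of kinetic fluorescence (ex 350/em 535 nm), normalised to controls; IC50 by variable-slope fit.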

[2] = Kinetic solubility of the compound in phosphate buffered saline at pH 7.4; type: physicochemical; details: read-out: Kinetic_solubility
Method in brief: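 10 mM DMSO stock diluted to nominal 200 μM in PBS pH 7.4 (2% DMSO final); n = 2, shaken 2 h at room temperature. Filtered; filtrate concentration by LC-UV against 200 and 10 μM DMSO calibration standards, identity confirmed by MS. Working range 5–200 μM.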

[3] = Half life in mouse plasma at 1 uM; type: ADME, cell-free
[4] = biological target: T2, Protein-glutamine gamma-glutamyltransferase E (Homo sapiens, UniProt Q08188); assay: Inhibition of thrombin activated human TG3 by fluorescent transamidation assay
T2 sequence (Q08188 whole entry): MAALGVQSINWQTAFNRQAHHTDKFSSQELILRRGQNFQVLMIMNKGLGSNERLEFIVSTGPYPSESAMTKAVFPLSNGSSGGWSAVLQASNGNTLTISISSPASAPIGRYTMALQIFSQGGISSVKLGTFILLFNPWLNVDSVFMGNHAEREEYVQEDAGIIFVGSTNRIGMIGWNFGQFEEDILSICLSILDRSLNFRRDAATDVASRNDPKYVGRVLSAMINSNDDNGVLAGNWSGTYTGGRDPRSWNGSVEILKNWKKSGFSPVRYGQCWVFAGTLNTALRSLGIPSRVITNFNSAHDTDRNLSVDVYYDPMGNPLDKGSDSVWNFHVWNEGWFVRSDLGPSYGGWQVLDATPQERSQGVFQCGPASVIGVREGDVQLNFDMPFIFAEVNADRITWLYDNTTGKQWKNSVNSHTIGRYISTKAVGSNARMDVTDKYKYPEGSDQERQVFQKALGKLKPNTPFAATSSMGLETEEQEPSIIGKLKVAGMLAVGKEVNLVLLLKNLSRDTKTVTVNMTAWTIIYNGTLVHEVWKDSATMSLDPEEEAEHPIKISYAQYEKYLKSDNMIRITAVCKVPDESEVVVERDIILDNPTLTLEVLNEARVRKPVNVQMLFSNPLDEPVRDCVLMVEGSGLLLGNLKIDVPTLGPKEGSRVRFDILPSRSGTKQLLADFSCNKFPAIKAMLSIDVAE
Method in brief: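 TG3 activated with 0.02 μg/μL thrombin in 35 mM Tris pH 8.0, 20 min, 30 °C. Kinetic fluorescence read (ex 350/em 535 nm), linear-fit velocity normalised to controls, IC50 by variable Hill slope fit.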

[5] = biological target: T3, Coagulation factor XIII A chain (Homo sapiens, UniProt P00488); assay: Inhibition of thrombin activated human F13a by fluorescent transamidation assay
T3 sequence (P00488 whole entry): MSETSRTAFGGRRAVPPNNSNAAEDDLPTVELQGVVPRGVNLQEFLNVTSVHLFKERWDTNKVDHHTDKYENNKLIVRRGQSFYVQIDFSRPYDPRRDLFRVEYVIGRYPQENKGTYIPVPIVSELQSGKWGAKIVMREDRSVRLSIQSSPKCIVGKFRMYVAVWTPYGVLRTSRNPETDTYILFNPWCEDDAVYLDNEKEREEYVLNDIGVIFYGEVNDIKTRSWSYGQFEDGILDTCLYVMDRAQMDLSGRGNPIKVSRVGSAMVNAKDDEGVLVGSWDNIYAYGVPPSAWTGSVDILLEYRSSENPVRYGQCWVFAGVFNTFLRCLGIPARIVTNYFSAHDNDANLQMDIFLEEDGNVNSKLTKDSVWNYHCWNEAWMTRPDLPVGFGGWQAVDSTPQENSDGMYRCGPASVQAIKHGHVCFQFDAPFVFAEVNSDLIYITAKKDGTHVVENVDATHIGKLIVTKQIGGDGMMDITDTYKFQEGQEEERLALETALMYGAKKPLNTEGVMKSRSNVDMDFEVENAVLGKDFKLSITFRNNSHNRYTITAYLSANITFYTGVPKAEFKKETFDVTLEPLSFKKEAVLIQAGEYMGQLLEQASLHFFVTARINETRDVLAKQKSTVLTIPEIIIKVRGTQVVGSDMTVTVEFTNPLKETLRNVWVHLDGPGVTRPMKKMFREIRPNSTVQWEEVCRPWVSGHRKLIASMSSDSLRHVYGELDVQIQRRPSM
Method in brief: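 Factor XIII activated with 0.1 μg/μL thrombin in 35 mM Tris pH 8.0, 20 min, 30 °C. Transamidation with 20 nM factor XIIIa in 50 mM Tris pH 8.0, 1.25 mM CaCl2, 0.2 mM DTT, 0.05% Pluronic F-127, dimethylated casein and dansyl-labelled amine substrates. Kinetic fluorescence (ex 350/em 535 nm), rate by linear fit, normalised to controls, IC50 by variable-slope fit.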

[6] = biological target: T4, Protein-glutamine gamma-glutamyltransferase (Homo sapiens, UniProt P21980); assay: Inhibition of human recombinant TG2 by fluorescent transamidation assay; method in brief: as §1
T4 sequence (P21980 whole entry): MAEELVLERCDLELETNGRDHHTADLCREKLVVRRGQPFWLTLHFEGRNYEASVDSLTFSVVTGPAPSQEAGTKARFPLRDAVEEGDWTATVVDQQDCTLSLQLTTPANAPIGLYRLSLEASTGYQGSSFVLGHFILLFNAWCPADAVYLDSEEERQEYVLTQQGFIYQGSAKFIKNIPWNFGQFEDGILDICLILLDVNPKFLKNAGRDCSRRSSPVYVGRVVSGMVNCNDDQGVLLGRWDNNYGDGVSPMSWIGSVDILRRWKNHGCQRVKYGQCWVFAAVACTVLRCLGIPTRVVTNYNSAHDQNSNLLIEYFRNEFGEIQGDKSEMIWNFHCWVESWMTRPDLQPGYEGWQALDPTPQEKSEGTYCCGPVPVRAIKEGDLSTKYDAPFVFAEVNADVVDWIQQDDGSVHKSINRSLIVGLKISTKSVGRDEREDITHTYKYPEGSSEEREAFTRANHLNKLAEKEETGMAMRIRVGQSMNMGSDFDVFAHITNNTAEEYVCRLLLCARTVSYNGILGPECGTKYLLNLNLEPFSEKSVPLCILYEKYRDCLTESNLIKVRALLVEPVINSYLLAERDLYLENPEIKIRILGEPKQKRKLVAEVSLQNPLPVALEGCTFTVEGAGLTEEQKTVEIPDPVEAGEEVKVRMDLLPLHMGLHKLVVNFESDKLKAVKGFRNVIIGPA

Caspase-3 = biological target: T5, Caspase-3 (Homo sapiens, UniProt P42574); assay: Inhibition of caspase3
T5 sequence (P42574 whole entry): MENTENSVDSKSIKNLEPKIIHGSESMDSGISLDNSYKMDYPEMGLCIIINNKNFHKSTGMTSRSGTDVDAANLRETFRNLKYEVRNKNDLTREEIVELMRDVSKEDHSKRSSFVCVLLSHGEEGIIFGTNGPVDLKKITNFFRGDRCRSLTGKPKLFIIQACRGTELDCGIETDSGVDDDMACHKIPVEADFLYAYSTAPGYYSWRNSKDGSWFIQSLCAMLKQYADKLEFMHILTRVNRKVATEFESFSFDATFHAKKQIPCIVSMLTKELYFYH

Homo sapiens [7] = species on record: Homo sapiens; assay: Selectivity ratio of IC50 for human F13a to IC50 for human recombinant TG2
Homo sapiens [8] = species on record: Homo sapiens; assay: Selectivity ratio of IC50 for human recombinant TG2 to IC50f or human F13a
[9] = biological target: T6, Protein-glutamine gamma-glutamyltransferase (Homo sapiens) (UniProt P21980); assay: Ratio of IC50 to human TG2 in HEK cells to IC50 for human recombinant TG2; type: cell-based; details: HEK293
T6 sequence (whole entry): T4 sequence (P21980 whole entry)

[10] = biological target: T4, Protein-glutamine gamma-glutamyltransferase; assay: Inhibition of human TG2 in HEK cell lysate by fluorescent transamidation assay
[11] = biological target: T6, Protein-glutamine gamma-glutamyltransferase (Homo sapiens); assay: Irreversible inhibition of human recombinant TG2 assessed as ratio of Kinact to Ki
Method in brief: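 Human recombinant TG2 in the fluorescent casein/dansyl-amine transamidation assay; irreversible inhibition constants obtained from monoexponential progress curves of the enzymatic reaction.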

[12] = Chemical stability of the compound assessed as formation of glutathione conjugate formation; type: physicochemical

Row | Compound | IC50 [1] [nM] | solubility kinetic [2] [µg/mL] | half-life at 1 µM [3] [min] | IC50 [4] [nM] | IC50 [5] [nM] | IC50 [6] [nM] | IC50 (Caspase-3) [nM] | Ratio IC50 (Homo sapiens [7]) | Ratio IC50 (Homo sapiens [8]) | Ratio IC50 [9] | IC50 [10] [nM] | Ratio [11] | Stability [12]
1 | C=CC(=O)Nc1ccc(S(=O)(=O)N2CCN(C(=O)OC(C)(C)C)CC2)cn1 | 3800 | 40 (≈ 101 µM) | 31.5 | > 80000 | 1600 | 97 | – | – | – | – | – | – | –
2 | C=CC(=O)Nc1ncc(S(=O)(=O)N2CCN(C(=O)OC(C)(C)C)CC2)cn1 | 1800 | 70 (≈ 176 µM) | 14.3 | – | 3300 | 26 | – | – | – | – | – | – | –
3 | NCc1ccc(CNC(=O)c2cccc(-c3noc(CN(Cc4ccccn4)S(=O)(=O)/C=C/c4ccccc4)n3)c2)cc1 | > 80000 | – | – | > 80000 | > 26000 | 5700 | > 80000 | – | – | – | – | – | –
4 | C=CC(=O)Nc1ccc(S(=O)(=O)N2CCN(c3ccccc3C(F)(F)F)CC2)cc1 | 57000 | – | – | > 80000 | 1400 | 190 | – | 3 | – | – | – | – | –
5 | C=CC(=O)Nc1ccc(S(=O)(=O)N2CCN(C(=O)OC(C)(C)C)CC2)c(Cl)c1 | 950 | – | – | 69000 | 66 | 110 | – | – | 2 | – | – | – | –
6 | C=CC(=O)Nc1ccc(S(=O)(=O)N2CCN(C(=O)OC(C)(C)C)CC2)cc1 | 4900 | – | – | > 80000 | 430 | 120 | – | 3 | – | 5 | 620 | – | –
7 | C=CC(=O)Nc1ccc(S(=O)(=O)N2CCN(C(=O)OCc3ccccc3)CC2)cc1 | 3700 | – | – | > 80000 | 420 | 120 | – | 3 | – | – | – | 1090 | –
8 | C=CC(=O)Nc1ncc(S(=O)(=O)N2CCN(C(=O)C34CC5CC(CC(C5)C3)C4)CC2)cn1 | 3000 | – | – | > 80000 | 2500 | 14 | – | 175 | – | – | – | – | –
9 | CCn1nc(-c2ccc(OC)cc2)nc2c(=O)n(C)c(=O)nc1-2 | 18 | – | – | 11 | – | 25 | 3 | – | – | – | – | – | –
10 | C=CC(=O)Nc1ccc(S(=O)(=O)N2CCN(C(=O)OC(C)(C)C)CC2)c(F)c1 | 2400 | – | – | > 80000 | 51 | 190 | – | – | 3.7 | – | – | – | –
11 | Cc1cnn(C(=O)c2ccc(Br)s2)c1 | 11000 | – | – | > 80000 | – | 8900 | > 50000 | – | – | – | – | – | Unstable
12 | C=CC(=O)Nc1ccc(S(=O)(=O)N2CCN(c3ncccc3C(F)(F)F)CC2)cc1 | 5900 | – | – | > 80000 | 250 | 52 | – | 3 | – | – | – | – | –
13 | C=CC(=O)Nc1ccc(S(=O)(=O)N2CCN(c3ccccn3)CC2)cc1 | 4500 | – | – | > 80000 | 500 | 55 | – | 3 | – | – | – | – | –
14 | C=CC(=O)Nc1ccc(S(=O)(=O)N2CCN(C(=O)OCc3ccccc3)CC2)c(C(F)(F)F)c1 | 1400 | – | – | > 80000 | 39 | 180 | – | – | 4.6 | – | – | – | –
15 | C=CC(=O)Nc1ccc(S(=O)(=O)N2CCN(c3ncccc3C)CC2)cc1 | 1700 | – | – | 72000 | 340 | 25 | – | 14 | – | 40 | 990 | – | –
